Measured values from ChEMBL document CHEMBL1131161 (J Med Chem, 1998).

Experiments:
Progesterone receptor = molecular target: T1, Progesterone receptor (Homo sapiens, UniProt P06401); assay: Effective concentration (EC50) against human progesterone receptor expressed in CV-1 cell; type: functional, cell-based
T1 sequence (P06401 whole entry): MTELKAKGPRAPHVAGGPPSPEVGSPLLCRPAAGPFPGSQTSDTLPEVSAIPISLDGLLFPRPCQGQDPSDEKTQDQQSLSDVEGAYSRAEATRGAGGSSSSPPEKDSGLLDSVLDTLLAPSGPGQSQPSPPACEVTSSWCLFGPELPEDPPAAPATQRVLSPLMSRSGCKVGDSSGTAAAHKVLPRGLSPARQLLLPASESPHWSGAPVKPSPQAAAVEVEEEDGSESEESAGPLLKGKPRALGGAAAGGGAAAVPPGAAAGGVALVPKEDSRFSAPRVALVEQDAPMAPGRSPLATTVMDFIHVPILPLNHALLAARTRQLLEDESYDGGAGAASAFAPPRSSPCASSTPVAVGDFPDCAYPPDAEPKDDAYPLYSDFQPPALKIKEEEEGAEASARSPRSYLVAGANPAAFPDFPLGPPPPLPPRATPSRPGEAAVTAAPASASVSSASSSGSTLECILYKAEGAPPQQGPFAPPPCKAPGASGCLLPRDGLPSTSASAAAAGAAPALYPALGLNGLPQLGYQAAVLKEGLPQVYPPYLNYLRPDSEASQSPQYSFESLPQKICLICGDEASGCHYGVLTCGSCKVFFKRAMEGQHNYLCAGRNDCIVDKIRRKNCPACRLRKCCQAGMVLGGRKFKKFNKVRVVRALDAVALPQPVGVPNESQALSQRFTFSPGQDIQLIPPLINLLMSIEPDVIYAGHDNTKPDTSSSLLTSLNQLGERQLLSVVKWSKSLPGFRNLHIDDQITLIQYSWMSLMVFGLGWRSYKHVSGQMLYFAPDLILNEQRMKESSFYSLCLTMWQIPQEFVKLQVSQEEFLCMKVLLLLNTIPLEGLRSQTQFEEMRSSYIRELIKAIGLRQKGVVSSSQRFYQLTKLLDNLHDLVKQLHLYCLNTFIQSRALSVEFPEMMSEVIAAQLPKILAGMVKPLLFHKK

Androgen receptor [1] = molecular target: T2, Androgen receptor (Homo sapiens, UniProt P10275); assay: Inhibitory activity (IC50) against human androgen receptor expressed in CV-1 cells; type: cell-based
T2 sequence (P10275 whole entry): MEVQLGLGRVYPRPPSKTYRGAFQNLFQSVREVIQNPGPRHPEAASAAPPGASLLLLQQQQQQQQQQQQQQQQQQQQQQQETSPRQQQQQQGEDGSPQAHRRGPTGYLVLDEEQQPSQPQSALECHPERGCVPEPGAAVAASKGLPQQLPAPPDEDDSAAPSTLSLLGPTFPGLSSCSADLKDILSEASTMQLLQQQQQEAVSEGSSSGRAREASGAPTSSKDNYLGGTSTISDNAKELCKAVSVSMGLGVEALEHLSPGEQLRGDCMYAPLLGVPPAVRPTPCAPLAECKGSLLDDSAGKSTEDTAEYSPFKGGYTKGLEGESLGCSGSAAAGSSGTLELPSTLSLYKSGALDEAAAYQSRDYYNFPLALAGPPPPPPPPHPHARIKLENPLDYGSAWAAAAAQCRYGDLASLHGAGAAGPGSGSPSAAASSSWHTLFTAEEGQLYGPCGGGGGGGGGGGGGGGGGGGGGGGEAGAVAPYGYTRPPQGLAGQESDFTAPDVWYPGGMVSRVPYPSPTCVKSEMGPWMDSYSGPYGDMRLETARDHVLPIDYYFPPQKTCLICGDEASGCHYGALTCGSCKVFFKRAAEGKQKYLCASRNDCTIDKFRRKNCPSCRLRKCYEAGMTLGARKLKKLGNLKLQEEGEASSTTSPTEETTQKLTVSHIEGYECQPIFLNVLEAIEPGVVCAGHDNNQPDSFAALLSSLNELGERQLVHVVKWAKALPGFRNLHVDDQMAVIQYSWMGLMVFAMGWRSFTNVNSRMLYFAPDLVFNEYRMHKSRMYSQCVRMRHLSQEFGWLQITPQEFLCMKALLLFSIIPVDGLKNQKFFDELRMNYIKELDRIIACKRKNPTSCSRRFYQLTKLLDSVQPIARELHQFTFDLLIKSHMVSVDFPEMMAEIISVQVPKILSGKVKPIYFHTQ
Outline: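 Cotransfection assays in CV-1 cells with a luciferase reporter, read as normalized LUC expression. In antagonist mode, the reference agonists were DHT for hAR, dexamethasone for hGR and aldosterone for hMR. Antagonist efficacy was expressed as the percent of maximal inhibition of the agonist. Values are means of at least three separate experiments in triplicate, or of two experiments.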

CV-1 = assay: Inhibitory concentration in CV-1 cell; type: functional, cell-based, Cercopithecidae; conditions: Chlorocebus aethiops
Androgen receptor [2] = molecular target: T2, Androgen receptor
Androgen receptor [3] = molecular target: T2, Androgen receptor; remark: listed apart in the source

Q: `CC1=CC(C)(C)Nc2ccc3c(c21)/C(=C/c1cc(F)ccc1F)Oc1ccccc1-3` was tested. Which EC50 (Progesterone receptor) did it give?
A: 14.7 nM

Q: And the IC50 (Androgen receptor [1])?
A: 1600 nM

Q: What about the IC50 (CV-1) of the same compound?
A: > 10000 nM

Q: What about the Ki (Androgen receptor [2]) of the same compound?
A: 887 nM

Q: For `CC1=CC(C)(C)Nc2ccc3c(c21)/C(=C/c1ccccc1C)Oc1ccccc1-3`, which EC50 (Progesterone receptor) is on record?
A: 5.7 nM

Q: What about the IC50 (CV-1) of the same compound?
A: > 10000 nM

Q: And the Ki (Androgen receptor [2])?
A: 844 nM

Q: What about the IC50 (Androgen receptor [3]) of the same compound?
A: 1060 nM

Q: Which results are given for `CC1=CC(C)(C)Nc2ccc3c(c21)/C(=C/c1ccc(F)c(F)c1)Oc1ccccc1-3`?
A: EC50 (Progesterone receptor): 14.7 nM; IC50 (Androgen receptor [1]): 916 nM; IC50 (CV-1): > 10000 nM; Ki (Androgen receptor [2]): > 1000 nM
